From ChEMBL document CHEMBL5346868 (Eur J Med Chem, 2023)

How the values were obtained:
[1] = test system: Zika virus; experiment: Antiviral activity against ZIKV MR766 infected in african green monkey Vero E6 cells assessed as decline in virus induced cytopathogenicity measured after 5 days by MTS based microscopic analysis; format: functional, organism-based; conditions: MR766, Vero C1008, 120 h
How it was run: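 Vero E6 cells (10^4/well) are seeded in MEM with 2% FCS and left to adhere overnight. Cells are then infected with ZIKV MR766 (passaged in C6/36 cells) and given 2-fold serial compound dilutions. After 5 days, CPE is scored by MTS and by microscopy of fixed, stained cells. EC50 is the 50% antiviral effect.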

[2] = Selectivity index, ratio of CC50 for human RD cells to EC50 for antiviral activity against human Enterovirus 71; format: toxicity; conditions: read-out: Ratio CC50/EC50
How it was run: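 SI is calculated as CC50 on uninfected RD cells divided by EC50 in the 3-day EV71 BrCr CPE-reduction MTS assay.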

[3] = Cytotoxicity against african green monkey Vero E6 cells by MTS assay; format: toxicity, cell-based, Vero C1008; conditions: chlorocebus sabaeus
How it was run: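 Cytotoxicity is measured on treated, uninfected Vero E6 cells in parallel with the antiviral assays, using a standard MTS assay. CC50 is the concentration causing a 50% adverse effect on host cells.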

[4] = test system: SARS-CoV-2; experiment: Antiviral activity against SARS-CoV-2 BetaCoV/Belgium/GHB-03021/2020 infected in african green monkey Vero cells assessed as decline in virus induced cytopathogenicity measured after 4 days by argon laser scanning microscopic analysis; format: functional, organism-based; conditions: Severe acute respiratory syndrome coronavirus 2, BetaCoV/Belgium/GHB-03021/2020, Vero, 96 h
[5] = Cytotoxicity against human RD cells by MTS assay; format: toxicity, cell-based
How it was run: (§1)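 Treated, uninfected RD or HeLa cells are run alongside the matching enterovirus CPE assays, with viability read by MTS. CC50 is the concentration giving a 50% adverse effect on host cells.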

[6] = test system: Enterovirus A71; experiment: Antiviral activity against human Enterovirus 71 BrCr infected in human RD cells assessed as reduction of virus induced cytopathic effect incubated for 3 days by MTS assay; format: functional, organism-based; conditions: Enterovirus A, 72 h
How it was run: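 Confluent RD cells (EMEM, 10% heat-inactivated FBS) are infected with ~100 CCID50 of EV71 BrCr and treated with a compound dilution series. After 3 days at 37 °C, 5% CO2, residual viability is measured by MTS. EC50 is the concentration giving 50% antiviral effect, from at least 2–3 independent experiments.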

[7] = test system: Coxsackievirus B3; experiment: Antiviral activity against Coxsackievirus B3 infected in african green monkey Vero cells assessed as reduction of virus induced cytopathic effect incubated for 3 days by MTS assay; format: functional, organism-based; conditions: Enterovirus B, 72 h
How it was run: (§2)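 Same setup as the EV71 assay: confluent monolayers (Vero A for CVB3; HeLa for CVA21, EV68, HRV-A02, HRV-B14) are infected with virus and treated with a compound dilution series. Incubation is 3 days at 37 °C, 5% CO2, and residual viability is read by MTS. EC50 is the 50% effective concentration, mean of at least 2 independent experiments.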

[8] = test system: rhinovirus A2; experiment: Antiviral activity against Human rhinovirus 2 infected in human HeLa cells assessed as reduction of virus induced cytopathic effect incubated for 3 days by MTS assay; format: functional, organism-based; conditions: Rhinovirus A, 72 h; how it was run: as §2
[9] = Cytotoxicity against african green monkey Vero cells by MTS assay; format: toxicity, cell-based; conditions: chlorocebus sabaeus
[10] = test system: Coxsackievirus A21; experiment: Antiviral activity against Coxsackievirus 21 infected in human HeLa cells assessed as reduction of virus induced cytopathic effect incubated for 3 days by MTS assay; format: functional, organism-based; conditions: Enterovirus C, 72 h
How it was run: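 HeLa cells infected with coxsackievirus A21 (~100 CCID50) and treated with a compound dilution series, as in the EV71 set-up. Incubation was 3 days at 37 °C, 5% CO2, with residual viability quantified by MTS. EC50 is the concentration giving 50% antiviral effect. Values are means of ≥2 independent experiments.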

[11] = test system: enterovirus D68; experiment: Antiviral activity against Human enterovirus 68 infected in human HeLa cells assessed as reduction of virus induced cytopathic effect incubated for 3 days by MTS assay; format: functional, organism-based; conditions: Enterovirus D, 72 h; how it was run: as §2
[12] = test system: rhinovirus B14; experiment: Antiviral activity against Human rhinovirus 14 infected in human HeLa cells assessed as reduction of virus induced cytopathic effect incubated for 3 days by MTS assay; format: functional, organism-based; conditions: Rhinovirus B, 72 h; how it was run: as §2
[13] = Cytotoxicity against human HeLa cells by MTS assay; format: toxicity, cell-based; how it was run: as §1
[14] = biological target: METTL3/METTL14 (Homo sapiens, UniProt Q86U44); experiment: Inhibition of human recombinant full length METTL3/human N-terminal FLAG-tagged METTL14 expressed in SF9 cells assessed as methyltransferase residual activity using ssRNA 5'-rUrArC rArCrU rCrGrA rUrCrU rGrGrA rCrUrA rArArG rCrUrG rCrUrC -3' as substrate incubated for 20 mins followed by H-SAM addition measured after 2 hrs by radio isotope reaction system analysis
METTL3/METTL14, sequence (Q86U44 whole entry): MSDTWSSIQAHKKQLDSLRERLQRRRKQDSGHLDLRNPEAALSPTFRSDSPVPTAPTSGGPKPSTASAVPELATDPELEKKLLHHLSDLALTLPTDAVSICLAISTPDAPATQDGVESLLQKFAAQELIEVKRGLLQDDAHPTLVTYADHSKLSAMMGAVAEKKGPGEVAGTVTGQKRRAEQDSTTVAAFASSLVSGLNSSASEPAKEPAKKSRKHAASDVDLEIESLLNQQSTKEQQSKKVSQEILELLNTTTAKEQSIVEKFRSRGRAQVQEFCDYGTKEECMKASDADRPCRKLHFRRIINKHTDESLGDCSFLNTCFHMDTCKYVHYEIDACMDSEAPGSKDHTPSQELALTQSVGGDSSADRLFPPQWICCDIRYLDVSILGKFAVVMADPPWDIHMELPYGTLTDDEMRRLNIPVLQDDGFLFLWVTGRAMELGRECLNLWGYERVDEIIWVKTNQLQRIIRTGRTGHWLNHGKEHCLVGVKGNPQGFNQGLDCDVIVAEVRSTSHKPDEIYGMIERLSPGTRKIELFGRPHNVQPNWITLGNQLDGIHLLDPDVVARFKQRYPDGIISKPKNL
METTL3/METTL14, sequence (Q9HCE5 whole entry, further chain): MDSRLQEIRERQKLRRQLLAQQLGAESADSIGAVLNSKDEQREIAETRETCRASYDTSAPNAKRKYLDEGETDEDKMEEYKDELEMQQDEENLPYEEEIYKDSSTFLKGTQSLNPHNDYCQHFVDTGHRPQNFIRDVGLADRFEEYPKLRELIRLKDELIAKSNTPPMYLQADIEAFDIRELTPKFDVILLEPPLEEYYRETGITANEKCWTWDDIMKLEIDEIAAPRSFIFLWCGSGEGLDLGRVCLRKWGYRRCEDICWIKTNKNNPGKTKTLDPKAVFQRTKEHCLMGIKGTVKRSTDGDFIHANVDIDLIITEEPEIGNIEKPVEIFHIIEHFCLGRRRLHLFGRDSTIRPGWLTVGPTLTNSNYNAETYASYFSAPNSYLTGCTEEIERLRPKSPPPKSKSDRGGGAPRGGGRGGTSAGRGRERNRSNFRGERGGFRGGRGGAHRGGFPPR
How it was run: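 Compound is pre-incubated for 20 min at room temperature, then 1 μM [3H-methyl]SAM is added for 2 h at room temperature. Activity is reported as % remaining, screened at 100 μM, with IC50 from curve fits.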

SMILES | EC50 [1] | selectivity ratio [2] | CC50 [3] | EC50 [4] | CC50 [5] | EC50 [6] | EC50 [7] | EC50 [8] | CC50 [9] | EC50 [10] | EC50 [11] | EC50 [12] | CC50 [13] | IC50 [14]
CSC[C@H]1O[C@@H](n2cnc3c(N4CCc5ccccc54)ncnc32)[C@H](O)[C@@H]1O | > 100 µM | 3.4 | > 100 µM | > 100 µM | 64.9 µM | 19 µM |  |  |  |  |  |  |  | 
OC[C@H]1O[C@@H](n2cnc3c(N4CCc5ccccc54)ncnc32)[C@H](O)[C@@H]1O | > 100 µM |  | > 100 µM | > 100 µM | > 100 µM | > 100 µM |  |  |  |  |  |  |  | 
CCOC(=O)/C=C/[C@H](C[C@@H]1CCNC1=O)NC(=O)[C@@H](CC(=O)[C@@H](NC(=O)c1cc(C)on1)C(C)C)Cc1ccc(F)cc1 |  | > 111 |  |  | > 1 µM |  |  |  |  |  |  |  |  | 
C[C@H](NP(=O)(OC[C@H]1O[C@@H](n2cnc3c(NCc4cccc(C(F)(F)F)c4)ncnc32)[C@H](O)[C@@H]1O)Oc1ccccc1)C(=O)OCc1ccccc1 (stereo partly drawn) |  | 542 |  | > 100 µM | 9.18 µM | 0.017 µM |  |  |  |  |  |  |  | 
OC[C@H]1O[C@@H](n2ccc3c(NCc4cccc(C(F)(F)F)c4)ncnc32)[C@H](O)[C@@H]1O | > 100 µM | > 1070 | > 100 µM | > 100 µM | > 100 µM | 0.101 µM | > 100 µM | > 100 µM | > 100 µM | 19.9 µM | 91.2 µM | > 100 µM | > 100 µM | 129 µM
CSC[C@H]1O[C@@H](n2cnc3c(NC(C)c4ccccc4Cl)ncnc32)[C@H](O)[C@@H]1O (stereo partly drawn) | > 100 µM |  | > 100 µM | > 100 µM | > 100 µM | > 100 µM |  |  |  |  |  |  |  | 
CC(Nc1ncnc2c1ncn2[C@@H]1O[C@H](CO)[C@@H](O)[C@H]1O)c1ccccc1Cl (stereo partly drawn) | > 100 µM |  | > 100 µM | > 100 µM | > 100 µM | > 100 µM |  |  |  |  |  |  |  | 
CSC[C@H]1O[C@@H](n2cnc3c(NCc4cccc(S(F)(F)(F)(F)F)c4)ncnc32)[C@H](O)[C@@H]1O | > 100 µM | 12.7 | 46.4 µM | > 100 µM | 23.5 µM | 1.85 µM |  |  |  |  |  |  |  | 
CSC[C@H]1O[C@@H](n2ccc3c(NCc4cccc(Cl)c4)ncnc32)[C@H](O)[C@@H]1O | > 100 µM |  | > 100 µM | > 100 µM | > 100 µM | > 75 µM |  |  |  |  |  |  |  | 
CSC[C@H]1O[C@@H](n2cnc3c(NCc4cccc(Cl)c4)ncnc32)[C@H](O)[C@@H]1O | > 100 µM | > 37.7 | > 100 µM | > 100 µM | > 20 µM | 0.53 µM |  |  |  |  |  |  |  | 184 µM
OC[C@H]1O[C@@H](n2cnc3c(NCc4cccc(S(F)(F)(F)(F)F)c4)ncnc32)[C@H](O)[C@@H]1O | > 100 µM | > 1280 | > 100 µM | > 100 µM | > 100 µM | 0.102 µM | > 100 µM | > 100 µM | > 100 µM | 31.7 µM | > 100 µM | > 100 µM | 88.7 µM | 
CSC[C@H]1O[C@@H](n2cnc3c(NC(C)c4cccc(Cl)c4)ncnc32)[C@H](O)[C@@H]1O (stereo partly drawn) | > 100 µM | 10.5 | 50.8 µM | > 100 µM | 44.3 µM | 4.21 µM |  |  |  |  |  |  |  | 
CSC[C@H]1O[C@@H](n2cnc3c(NCc4cccc(C(F)(F)F)c4)ncnc32)[C@H](O)[C@@H]1O | > 100 µM |  | > 100 µM | > 100 µM | > 100 µM | > 20 µM |  |  |  |  |  |  |  | 
